Several values for one entry are separate records, joined by “and”; a condition that tells them apart may be missing. Equal values may be shown once.
Test system: U2OS
Test: Multiplex assay against U2OS
Format: toxicity, cell-based
Details: human
How it was run: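 Compound was added to live cells that had been stained at seeding with Hoechst33342, BioTracker Green Microtubule Cytoskeleton Dye, MitoTracker Red and Annexin V Alexa Fluor 680, and imaging followed on a CQ1 microscope at 37°C and 5% CO2. CellPathfinder machine-learning gating divided cells into Hoechst high-intensity objects or normal cells, normal cells into healthy, pyknosed or fragmented nuclei, and pyknosed cells into mitotic or apoptotic. Tubulin, mitochondrial-mass and membrane-permeability phenotypes are per cents of healthy-nucleus cells.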

[1] = 12 h, 1 µM, compound concentration 1 uM
[2] = 12 h, 10 µM, compound concentration 10 uM
[3] = 24 h, 1 µM, compound concentration 1 uM
[4] = 24 h, 10 µM, compound concentration 10 uM
[5] = 48 h, 1 µM, compound concentration 1 uM
[6] = 48 h, 10 µM, compound concentration 10 uM

CCNC1(C(N)=O)CCN(c2ncnc3c2nc(-c2ccccc2Cl)n3-c2ccc(Cl)cc2)CC1 [OTENABANT]
Population Apoptotic (%) [1]: 77% and 85% | Population Fragmented Nuclei (%) [1]: 30% and 17% | Population Healthy Nuclei (%) [1]: 60% and 74% | Population Hoechst High Intensity Objects (%) [1]: 3% and 2% | Population Membrane Permeable-Phenotype (%) [1]: 13% and 11% | Population Mitotic Cells (%) [1]: 22% and 14% | Population Normal (%) [1]: 96% and 97% | Population Pyknosed Nuclei (%) [1]: 9% and 7% | Population Tubulin-Different-Phenotype (%) [1]: 4% and 10% | Total Cell Count [1]: 254 and 93 | Population Apoptotic (%) [2]: 58% and 70% | Population Fragmented Nuclei (%) [2]: 31% and 21% | Population Healthy Nuclei (%) [2]: 48% and 60% | Population Hoechst High Intensity Objects (%) [2]: 6% and 0% | Population Membrane Permeable-Phenotype (%) [2]: 81% and 65% | Population Mitochondria Different-Phenotype (%) [2]: 63% and 73% | Population Mitotic Cells (%) [2]: 41% and 30% | Population Normal (%) [2]: 93% and 99% | Population Pyknosed Nuclei (%) [2]: 19% and 18% | Population Tubulin-Different-Phenotype (%) [2]: 89% and 76% | Total Cell Count [2]: 211 and 112 | Population Apoptotic (%) [3]: 79% and 80% | Population Fragmented Nuclei (%) [3]: 26% and 24% | Population Healthy Nuclei (%) [3]: 61% and 62% | Population Hoechst High Intensity Objects (%) [3]: 3% and 4% | Population Membrane Permeable-Phenotype (%) [3]: 11% and 15% | Population Mitochondria Different-Phenotype (%) [3]: 5% and 15% | Population Mitotic Cells (%) [3]: 20% | Population Normal (%) [3]: 96% and 95% | Population Pyknosed Nuclei (%) [3]: 11% and 13% | Population Tubulin-Different-Phenotype (%) [3]: 7% and 5% | Total Cell Count [3]: 308 and 120 | Population Apoptotic (%) [4]: 69% and 80% | Population Fragmented Nuclei (%) [4]: 29% and 28% | Population Healthy Nuclei (%) [4]: 49% and 53% | Population Hoechst High Intensity Objects (%) [4]: 3% | Population Membrane Permeable-Phenotype (%) [4]: 55% and 47% | Population Mitochondria Different-Phenotype (%) [4]: 75% and 72% | Population Mitotic Cells (%) [4]: 30% and 20% | Population Normal (%) [4]: 96% | Population Pyknosed Nuclei (%) [4]: 20% and 18% | Population Tubulin-Different-Phenotype (%) [4]: 78% and 62% | Total Cell Count [4]: 218 and 137 | Population Apoptotic (%) [5]: 86% and 52% | Population Fragmented Nuclei (%) [5]: 24% and 16% | Population Healthy Nuclei (%) [5]: 64% and 69% | Population Hoechst High Intensity Objects (%) [5]: 1% and 4% | Population Membrane Permeable-Phenotype (%) [5]: 7% and 13% | Population Mitochondria Different-Phenotype (%) [5]: 4% and 10% | Population Normal (%) [5]: 98% and 95% | Population Pyknosed Nuclei (%) [5]: 10% and 14% | Population Tubulin-Different-Phenotype (%) [5]: 3% and 9% | Population Apoptotic (%) [6]: 86% and 80% | Population Fragmented Nuclei (%) [6]: 32% and 29% | Population Healthy Nuclei (%) [6]: 43% and 45% | Population Hoechst High Intensity Objects (%) [6]: 7% and 10% | Population Membrane Permeable-Phenotype (%) [6]: 49% and 43% | Population Mitochondria Different-Phenotype (%) [6]: 55% and 66% | Population Mitotic Cells (%) [6]: 13% and 20% | Population Normal (%) [6]: 92% and 89% | Population Pyknosed Nuclei (%) [6]: 23% and 24% | Population Tubulin-Different-Phenotype (%) [6]: 51% and 49% | Total Cell Count [6]: 269 and 138

C[C@H](N)COC(=O)[C@@H](CCCCN)NC(=O)Cc1c(-c2ccc3ccccc3c2)[nH]c2c1ccc1ccccc12
Population Apoptotic (%) [1]: 73% and 75% | Population Fragmented Nuclei (%) [1]: 26% and 14% | Population Healthy Nuclei (%) [1]: 66% and 78% | Population Hoechst High Intensity Objects (%) [1]: 3% and 0% | Population Membrane Permeable-Phenotype (%) [1]: 6% and 4% | Population Mitochondria Different-Phenotype (%) [1]: 3% and 2% | Population Mitotic Cells (%) [1]: 26% and 25% | Population Normal (%) [1]: 96% and 99% | Population Pyknosed Nuclei (%) [1]: 6% | Population Tubulin-Different-Phenotype (%) [1]: 3% and 4% | Total Cell Count [1]: 244 and 128 | Population Apoptotic (%) [2]: 78% and 50% | Population Fragmented Nuclei (%) [2]: 23% and 24% | Population Healthy Nuclei (%) [2]: 69% and 73% | Population Hoechst High Intensity Objects (%) [2]: 2% and 0% | Population Mitochondria Different-Phenotype (%) [2]: 1% and 3% | Population Mitotic Cells (%) [2]: 21% and 50% | Population Normal (%) [2]: 97% and 100% | Population Pyknosed Nuclei (%) [2]: 7% and 1% | Population Tubulin-Different-Phenotype (%) [2]: 3% and 5% | Total Cell Count [2]: 279 and 106 | Population Apoptotic (%) [3]: 83% and 90% | Population Fragmented Nuclei (%) [3]: 22% and 16% | Population Healthy Nuclei (%) [3]: 68% and 77% | Population Hoechst High Intensity Objects (%) [3]: 2% and 1% | Population Membrane Permeable-Phenotype (%) [3]: 3% and 6% | Population Mitochondria Different-Phenotype (%) [3]: 1% | Population Mitotic Cells (%) [3]: 16% and 10% | Population Normal (%) [3]: 97% and 98% | Population Pyknosed Nuclei (%) [3]: 8% and 5% | Population Tubulin-Different-Phenotype (%) [3]: 2% and 3% | Total Cell Count [3]: 292 and 170 | Population Apoptotic (%) [4]: 81% and 100% | Population Fragmented Nuclei (%) [4]: 19% and 17% | Population Healthy Nuclei (%) [4]: 73% and 79% | Population Hoechst High Intensity Objects (%) [4]: 2% | Population Membrane Permeable-Phenotype (%) [4]: 5% and 11% | Population Mitochondria Different-Phenotype (%) [4]: 1% and 3% | Population Mitotic Cells (%) [4]: 18% and 0% | Population Normal (%) [4]: 97% | Population Pyknosed Nuclei (%) [4]: 6% and 2% | Population Tubulin-Different-Phenotype (%) [4]: 2% and 6% | Total Cell Count [4]: 337 and 142 | Population Apoptotic (%) [5]: 79% and 73% | Population Fragmented Nuclei (%) [5]: 16% and 17% | Population Healthy Nuclei (%) [5]: 78% and 73% | Population Hoechst High Intensity Objects (%) [5]: 1% and 2% | Population Membrane Permeable-Phenotype (%) [5]: 2% and 3% | Population Mitochondria Different-Phenotype (%) [5]: 2% and 4% | Population Mitotic Cells (%) [5]: 20% and 26% | Population Normal (%) [5]: 98% and 97% | Population Pyknosed Nuclei (%) [5]: 5% and 8% | Population Tubulin-Different-Phenotype (%) [5]: 2% and 1% | Total Cell Count [5]: 440 and 231 | Population Apoptotic (%) [6]: 90% | Population Fragmented Nuclei (%) [6]: 14% and 16% | Population Healthy Nuclei (%) [6]: 74% and 77% | Population Hoechst High Intensity Objects (%) [6]: 4% | Population Membrane Permeable-Phenotype (%) [6]: 6% and 16% | Population Mitochondria Different-Phenotype (%) [6]: 1% and 2% | Population Mitotic Cells (%) [6]: 9% and 10% | Population Normal (%) [6]: 95% | Population Pyknosed Nuclei (%) [6]: 10% and 5% | Population Tubulin-Different-Phenotype (%) [6]: 2% and 6% | Total Cell Count [6]: 505 and 184

Reference: ChEMBL document CHEMBL5724801, “EUbOPEN Chemogenomics Library - Multiplex” (2024)
